Experimental data gathered from unrelated publications.
Each line is one published result; the experiments were not run side by side.
KDM1A: Lysine-specific histone demethylase 1A (KDM1A, Homo sapiens, UniProt O60341)
MEP1A: Meprin A subunit alpha (MEP1A, Homo sapiens, UniProt Q16819)
PDE5A: cGMP-specific 3',5'-cyclic phosphodiesterase (PDE5A, Homo sapiens, UniProt O76074)
PPO3: PPO3 (Agaricus bisporus, UniProt C7FF04)
HDAC2: Histone deacetylase 2 (HDAC2, Homo sapiens, UniProt Q92769)
AURKB: Aurora kinase B (AURKB, Homo sapiens, UniProt Q96GD4)
PFF0160c: Dihydroorotate dehydrogenase (quinone), mitochondrial (PFF0160c, Plasmodium falciparum, UniProt Q08210)

CN(C)CCOc1ccc(-c2nc(-c3ccncc3)c(-c3ccc4c(c3)CC/C4=N\O)[nH]2)cc1 — IC50 (Serine/threonine-protein kinase A-Raf (ARAF, Homo sapiens, UniProt P10398); enzyme activity, inhibitor; lysate): > 10 µM
CCCSc1nc(Sc2nnnn2C)c2nnn(CCc3cccs3)c2n1 — IC50 (KDM1A; enzyme activity, inhibitor, fluorescence): 0.339 µM
O=C(CCN(Cc1ccncc1)Cc1ccc2c(c1)OCO2)NO — IC50 (MEP1A; enzyme activity, inhibitor): 0.474 µM
CCN1CC(=O)N2[C@H](c3ccc(OC)c(OC)c3)c3[nH]c4ccccc4c3C[C@@H]2C1=O — IC50 (PDE5A; enzyme activity, inhibitor, FP): 4.35 µM
Cc1ccc(C(C)C)cc1NC(=O)COC(=O)/C=C/c1ccc(O)cc1 — IC50 (PPO3; enzyme activity, inhibitor): 1.41 µM
COC(=O)[C@@H]1Cc2c([nH]c3ccccc23)[C@H](c2cccnc2)N1 — IC50 (PDE5A; enzyme activity, inhibitor, FP): > 10 µM
CCC(=O)CCCCC[C@@H]1NC(=O)[C@H](C)N(C)C(=O)C[C@H](CC(C)C)NC(=O)[C@H](Cc2c[nH]c3ccccc23)NC1=O — IC50 (HDAC2; enzyme activity, inhibitor): 0.04 µM
COc1cc(C[C@H]2C(=O)OC[C@@H]2Cc2ccc(OC)c(OC)c2)ccc1O — IC50 (PDE5A; enzyme activity, inhibitor): > 20 µM
Nc1nc(N)c(N=Nc2ccccc2[N+](=O)[O-])c(N)n1 — IC50 (PPO3; enzyme activity, inhibitor, absorbance): 34.1 µM
CC(C)(C)n1nc(-c2ccc3nc(OC4CC4)ccc3c2)c(C(N)=O)c1N — IC50 (AURKB; cell-free assay, inhibitor): > 10 µM
Cc1cc(Nc2cccc(Cl)c2)n2nc(OCCN(C)C)nc2n1 — IC50 (PFF0160c; enzyme activity, inhibitor): > 10 µM
CC[C@@H](C(=O)Nc1ccc(C(N)=O)c(F)c1)n1cc(OC)c(-c2cc(Cl)ccc2-n2cc(C(F)(F)F)nn2)cc1=O — IC50 (Vitamin K-dependent protein C (PROC, Homo sapiens, UniProt P04070); enzyme activity, inhibitor): > 10 µM
Cc1ccc(C(C)C)cc1NC(=O)COC(=O)/C=C/c1ccc(Cl)cc1 — IC50 (PPO3; enzyme activity, inhibitor): 16.7 µM
COc1ccc(C2=NN(C3CCCCCC3)C(=O)[C@@H]3CC=CC[C@H]23)cc1-c1ccc(C(N)=O)cc1 (relative stereo) — IC50 (3',5'-cyclic-AMP phosphodiesterase 4A (PDE4A, Homo sapiens, UniProt P27815); enzyme activity, inhibitor): 0.251 µM
Cc1cc(Nc2cccc(Cl)c2)n2nc(CC(C)C)nc2n1 — IC50 (PFF0160c; enzyme activity, inhibitor): > 10 µM
O=C(NC1CC2(C1)CN(C(=O)c1cc3ccccc3c(=O)[nH]1)C2)c1c[nH]nn1 — IC50 (Poly [ADP-ribose] polymerase 1 (PARP1, Homo sapiens, UniProt P09874); enzyme activity, inhibitor): 1.28 µM
Cc1cnc(-c2ccc(-c3ccc(NC(=O)Nc4c(F)cc(F)cc4F)cc3F)c3c2C(=O)NC3)[nH]1 — IC50 (Cytoplasmic tyrosine-protein kinase BMX (BMX, Homo sapiens, UniProt P51813); enzyme activity, inhibitor): 0.0144 µM
Nc1nc(N)c(N=Nc2ccccc2[N+](=O)[O-])c(Cl)n1 — IC50 (PPO3; enzyme activity, inhibitor, absorbance): 24.7 µM
CCN1C(=O)[C@H]2Cc3c([nH]c4ccccc34)[C@H](c3ccc(OC)c(OC)c3)N2C1=O — IC50 (PDE5A; enzyme activity, inhibitor, FP): 7 µM
CC/C=C\C/C=C\C/C=C\C/C=C\C/C=C\CCCC(=O)O — IC50 (Deoxyribonuclease-1 (DNASE1, Bos taurus, UniProt P00639); enzyme activity, inhibitor): > 100 µM
CCCCc1ccc(-c2ccc(-c3cc(C(=O)O)c4cccc([N+](=O)[O-])c4n3)o2)cc1 — IC50 (Eukaryotic initiation factor 4A-I (EIF4A1, Homo sapiens, UniProt P60842); ATPase activity, inhibitor, absorbance): 27.5 µM
Cc1ccc(C(C)C)cc1NC(=O)COC(=O)c1ccc(O)c(O)c1 — IC50 (PPO3; enzyme activity, inhibitor): 11 µM
COc1ccc([C@@H]2c3[nH]c4ccccc4c3C[C@H]3C(=O)N(c4ccc(Cl)cc4)C(=O)N23)cc1OC — IC50 (PDE5A; enzyme activity, inhibitor, FP): 5.36 µM
CCCSc1nc(Sc2nnnn2C)c2nnn(C3CCCC3)c2n1 — IC50 (KDM1A; enzyme activity, inhibitor, fluorescence): 0.413 µM
COc1ccc(N=Nc2c(N)nc(N)nc2Cl)cc1 — IC50 (PPO3; enzyme activity, inhibitor, absorbance): 28 µM
Cc1cc(Nc2ccc(C(F)(F)F)cc2)n2nc(OCCN)nc2n1 — IC50 (PFF0160c; enzyme activity, inhibitor): > 10 µM
CCOCc1nc(O)c(-c2nnc(Cc3ccc(Cl)cn3)o2)c(O)c1-c1c(OC)cccc1OC — IC50 (Adenosine receptor A2a (ADORA2A, Homo sapiens, UniProt P29274); ligand displacement, radioligand): > 30 µM
O=C(Nc1c[nH]nc1-c1nc2cc(CN3CCOCC3)ccc2[nH]1)NC1CC1 — IC50 (AURKB; enzyme activity, inhibitor, mobility shift): 0.0023 µM
O=C(Nc1ccn(Cc2ccc(O)cc2C(F)(F)F)n1)c1c(F)cccc1F — IC50 (Sodium channel protein type 9 subunit alpha (SCN9A, Homo sapiens, UniProt Q15858); ion current, inhibitor): > 10 µM
CCCCC[C@H](O)/C=C/[C@H]1[C@@H]2CO[C@@H](C2)[C@@H]1C/C=C\CCCC(=O)O — IC50 (Thromboxane A2 receptor (TBXA2R, Homo sapiens, UniProt P21731); ligand displacement, radioligand): 0.013 µM
COCCc1nc2nc(C)cc(Nc3cccc(Cl)c3)n2n1 — IC50 (PFF0160c; enzyme activity, inhibitor): > 10 µM
O=C(CCN(Cc1ccc2c(c1)OCO2)Cc1ccc(Cl)c(O)c1F)NO — IC50 (MEP1A; enzyme activity, inhibitor): 0.159 µM
COCCOc1nc2nc(C)cc(Nc3ccc(Cl)cc3)n2n1 — IC50 (PFF0160c; enzyme activity, inhibitor): > 10 µM
CCCON(Cc1ccc(C(=O)NO)cc1)C(=O)Nc1ccccc1 — IC50 (HDAC2; enzyme activity, inhibitor, fluorescence): 1.42 µM
CC(C)(C)N1C(=O)[C@H]2Cc3c([nH]c4ccccc34)[C@H](c3cccnc3)N2C1=O — IC50 (PDE5A; enzyme activity, inhibitor, FP): 4.75 µM
CN(CCCCNC(=O)c1cc2ccccc2[nH]1)[C@@H]1Cc2cccc3[nH]c(=O)n(c23)C1 — IC50 (5-hydroxytryptamine receptor 2A (HTR2A, Homo sapiens, UniProt P28223); ligand displacement, radioligand): 1.94 µM
Cc1cc(Nc2ccc(S(F)(F)(F)(F)F)cc2)n2nc(OCCN(C)C)nc2n1 — IC50 (PFF0160c; enzyme activity, inhibitor): > 10 µM
CCCC[C@H](NC(=O)[C@H](C)c1c(C)[nH]c2ccc(O)cc12)c1ncc(-c2cc3ccccc3nc2OC)[nH]1 — IC50 (Cannabinoid receptor 1 (CNR1, Homo sapiens, UniProt P21554); cell-free assay): 9.75 µM
CNCCOc1nc2nc(C)cc(Nc3cccc(Cl)c3)n2n1 — IC50 (PFF0160c; enzyme activity, inhibitor): > 10 µM
Cc1cc(Nc2ccc3c(c2)CCCC3)n2ccnc2n1 — IC50 (PFF0160c; enzyme activity, inhibitor): 0.1 µM
Cc1cc(Nc2cccc(Cl)c2)n2nc(CC3CC3)nc2n1 — IC50 (PFF0160c; enzyme activity, inhibitor): > 10 µM
CCCSc1nc(Sc2nc3ccccc3s2)c2nnn(CCO)c2n1 — IC50 (KDM1A; enzyme activity, inhibitor, fluorescence): 0.847 µM
